Our source for the Activity and EC50 values is ChEMBL document CHEMBL1152741, “Discovery, design, and synthesis of anti-metastatic lead phenylmethylene hydantoins inspired by marine natural products” (Bioorg Med Chem, 2009).

Each structure is given as a SMILES string. Calls of active or inactive are those of the source. The rule behind the calls is not given here.

Assay [1] relates to PC-3M. Put plainly: Antiinvasive activity in human PC3M cells expressing CTR assessed as change in core spheroid at => 100 uM after 48 hrs by spheroid disaggregation assay. It is filed as functional, cell-based.
The nature of assay [2]: Antimetastatic activity against human PC3M cells expressing CTR assessed as reduction in migration area at 200 uM after 48 hrs by spheroid disaggregation assay. It is filed as functional, PC-3M. The gist of the method:
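PC-3M-CT+ cells (which secrete calcitonin and carry CTR) are formed into spheroids from 5 × 10^4/mL cells in serum-free RPMI 1640. Plates are rocked 2 days at 37°C, giving spheroids of 150–300 μm. Single spheroids are placed on ECM-coated wells in serum-free medium, with t = 0 set at 1 h. They are photographed, kept 48 h at 37°C, then fixed and Diff-Quik stained. Radial migration distance is measured by micrometer after subtracting the initial diameter. Compounds are tested at 200 μM.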

Assay [3] has as its system PC-3M. Description: Cytotoxicity against human PC3M cells assessed as cell viability up to 50 uM by MTT assay. The assay is classed as functional, cell-based. (In general: Formazan colour is commonly taken as a measure of viable cells.)
Assay [4] in a line: Antiinvasive activity in human PC3M cells expressing CTR assessed as inhibition of calcitonin-induced cell migration after 24 hrs by spheroid disaggregation assay. As to conditions: PC-3M. It is filed as functional, cell-based.

For `O=C1NC(=O)/C(=C/c2cccc(-c3ccccc3)c2)N1`, in the assay with PC-3M [1], the outcome was inactive. Moreover, in assay [2], the Activity worked out at 76 um.

As for `Cc1ccc(/C=C2\NC(=O)NC2=O)c(F)c1F`, the outcome in the assay on PC-3M [1] was inactive. Moreover, in assay [2], the Activity came out at 175 um.

Consider `O=C1NC(=O)/C(=C/c2ccccc2-c2ccccc2)N1`, for which, in the assay with PC-3M [1], the result was inactive. Moreover, in assay [2], the Activity was determined as 56 um.

For the molecule `O=C1NC(=O)/C(=C/c2ccc(O)cc2)N1` [4-HYDROXYPHENYLMETHYLENE HYDANTOIN], the result with PC-3M [1] and with PC-3M [3] was inactive. Also, the 50% effective concentration (EC50) (as a rule, the midpoint of the concentration-response curve) in assay [4] came to 150 µM.

On to `O=C1NC(=O)/C(=C/c2ccccc2-c2cccs2)N1`, for which the result in the assay on PC-3M [1] was inactive. The Activity in assay [2] came out at 50 um.

Regarding `CCSc1ccc(/C=C2\NC(=O)NC2=O)cc1`, the result in the assay with PC-3M [1] was inactive. Moreover, the Activity in assay [2] was 15.5 um. Besides, in assay [4], the EC50 amounted to 30 µM.

In the case of `O=C1NC(=O)/C(=C/c2ccc(-c3cccs3)cc2)N1`, the outcome with PC-3M [1] was inactive. In assay [2], the Activity is given as 39 um.

On to `N#Cc1cccc(/C=C2\NC(=O)NC2=O)c1`, for which, in the assay on PC-3M [1], the result was inactive. Besides, the Activity in assay [2] is reported as 195 um.
